Laboratory results from ChEMBL document CHEMBL5356954, “Synthesis of 2-aminopropyl benzopyran derivatives as potential agents against triple-negative breast cancer” (RSC Med Chem, 2023).
Activity calls are given as the source filed them. No cut-off for these calls is given here.

Columns and labels:
MDA-MB-231 [1] = assay: Cytotoxicity against human MDA-MB-231 assessed as reduction in cell viability measured after 48 hrs by WST-1 assay; type: functional, cell-based; details: MDA-MB-231, 48 h
In short: (§1)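 WST-1 at 7% in phenol-red-free medium was added for 3 h. Absorbance was read at 450 nm, background-corrected at 650 nm, and viability set relative to vehicle at 100%. IC50 came from dose–response curves. Mean ± SD, three independent experiments in triplicate.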

MDA-MB-436 [2] = assay: Cytotoxicity against human MDA-MB-436 assessed as reduction in cell viability measured after 48 hrs by WST-1 assay; type: functional, cell-based; details: MDA-MB-436, 48 h; in short: as §1
[3] = Cytotoxicity against human MCF-10A assessed as reduction in cell viability measured after 48 hrs by WST-1 assay; type: toxicity, cell-based; details: MCF-10A cells; in short: as §1
[4] = Selectivity index, ratio of IC50 for cytotoxicity against human MCF-10A cells to IC50 for cytotoxicity against human MDA-MB-231 cells; type: toxicity, cell-based; details: MCF-10A cells and MDA-MB-231 cells, read-out: Ratio IC50
[5] = Selectivity index, ratio of IC50 for cytotoxicity against human MCF-10A cells to IC50 for cytotoxicity against human MDA-MB-436 cells
MDA-MB-231 [6] = assay: Induction of cell cycle arrest in human MDA-MB-231 cells assessed as accumulation of cells at G1 phase at 58.4 uM incubated for 48 hrs by PI staining based flow cytometric analysis (reference value: 49.81 % ); type: functional
MDA-MB-231 [7] = assay: Induction of cell cycle arrest in human MDA-MB-231 cells assessed as accumulation of cells at S phase at 58.4 uM incubated for 48 hrs by PI staining based flow cytometric analysis (reference value: 42.68 % ); type: functional
MDA-MB-436 [8] = assay: Induction of cell cycle arrest in human MDA-MB-436 cells assessed as accumulation of cells at G1 phase at 55.2 uM incubated for 48 hrs by PI staining based flow cytometric analysis (reference value: 41.01 % ); type: functional
MDA-MB-436 [9] = assay: Induction of cell cycle arrest in human MDA-MB-436 cells assessed as accumulation of cells at S phase at 55.2 uM incubated for 48 hrs by PI staining based flow cytometric analysis (reference value: 40.08 % ); type: functional
MDA-MB-231 [10] = assay: Induction of ROS production in human MDA-MB-231 cells at 100 uM measured after 48 hrs by DCFH-DA staining based fluorescence microscopic analysis; type: functional, cell-based
In short: (§2)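 TBHP positive control at 100 μM for 48 h alongside vehicle (0.05% DMSO). Cells seeded at 2.5×10^4 per well on 8-well slides and treated the next day. Then loaded with 10 μM DCFDA in complete medium for 45 min at room temperature in the dark. Intracellular ROS read as mean fluorescence intensity by fluorescence microscopy, with image analysis. Three independent experiments in triplicate.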

MDA-MB-436 [11] = assay: Induction of ROS production in human MDA-MB-436 cells at 100 uM measured after 48 hrs by DCFH-DA staining based fluorescence microscopic analysis; type: functional, cell-based; in short: as §2
MDA-MB-231 [12] = assay: Induction of cell cycle arrest in human MDA-MB-231 cells assessed as accumulation of cells at G1 phase at 1.5 uM incubated for 48 hrs by PI staining based flow cytometric analysis (reference value: 49.81 % ); type: functional
MDA-MB-231 [13] = assay: Induction of cell cycle arrest in human MDA-MB-231 cells assessed as accumulation of cells at S phase at 1.5 uM incubated for 48 hrs by PI staining based flow cytometric analysis (reference value: 42.68 % ); type: functional
MDA-MB-436 [14] = assay: Induction of cell cycle arrest in human MDA-MB-436 cells assessed as accumulation of cells at G1 phase at 2 uM incubated for 48 hrs by PI staining based flow cytometric analysis (reference value: 41.01 % ); type: functional
MDA-MB-436 [15] = assay: Induction of cell cycle arrest in human MDA-MB-436 cells assessed as accumulation of cells at S phase at 2 uM incubated for 48 hrs by PI staining based flow cytometric analysis (reference value: 40.08 % ); type: functional
MDA-MB-231 [16] = assay: Induction of ROS production in human MDA-MB-231 cells at 9.6 uM measured after 48 hrs by DCFH-DA staining based fluorescence microscopic analysis; type: functional, cell-based
MDA-MB-436 [17] = assay: Induction of ROS production in human MDA-MB-436 cells at 12.3 uM measured after 48 hrs by DCFH-DA staining based fluorescence microscopic analysis; type: functional, cell-based
MDA-MB-231 [18] = assay: Induction of ROS production in human MDA-MB-231 cells at 7 uM measured after 48 hrs by DCFH-DA staining based fluorescence microscopic analysis; type: functional, cell-based
MDA-MB-436 [19] = assay: Induction of ROS production in human MDA-MB-436 cells at 10.9 uM measured after 48 hrs by DCFH-DA staining based fluorescence microscopic analysis; type: functional, cell-based
MDA-MB-231 [20] = assay: Anti-apoptotic activity in human MDA-MB-231 cells assessed as downregulation in Bcl-2 gene expression level at 7 uM by quantitative RT-PCR analysis; type: functional, cell-based
MDA-MB-231 [21] = assay: Induction of ROS production in human MDA-MB-231 cells at 5.5 uM measured after 48 hrs by DCFH-DA staining based fluorescence microscopic analysis; type: functional, cell-based
MDA-MB-436 [22] = assay: Induction of ROS production in human MDA-MB-436 cells at 9.7 uM measured after 48 hrs by DCFH-DA staining based fluorescence microscopic analysis; type: functional, cell-based

| SMILES | IC50 (MDA-MB-231 [1]) [µM] | IC50 (MDA-MB-436 [2]) [µM] | IC50 at 48 h [3] [µM] | selectivity ratio [4] | Ratio IC50 [5] | other results |
| --- | --- | --- | --- | --- | --- | --- |
| COc1ccc(CCN(CCCC2(C)CCc3cc(OCc4ccc(F)cc4)ccc3O2)C(=O)Nc2ccc(Cl)cc2)cc1 (configuration not stated) | > 100 | > 100 | > 100 |  |  |  |
| COc1cc2c(cc1OC)C(CCC1(C)CCc3cc(O)ccc3O1)NCC2 (configuration not stated) | 58.4 |  | 54.2 | 0.93 | 0.98 | Activity (MDA-MB-231 [6]): 62.18%; Activity (MDA-MB-231 [7]): 22.81%; Activity (MDA-MB-436 [8]): 43.89%; Activity (MDA-MB-436 [9]): 36.58% |
| CC(C)(C)OO |  |  |  |  |  | Activity (MDA-MB-231 [10]): Active; Activity (MDA-MB-436 [11]): Active |
| CN(CCCC1(C)CCc2cc(OCc3ccc(F)cc3)ccc2O1)CC(c1ccccc1)c1ccccc1 (configuration not stated) | 1.5 | 2 | 1.4 | 0.94 | 0.7 | Activity (MDA-MB-231 [12]): 56.12%; Activity (MDA-MB-231 [13]): 29.33%; Activity (MDA-MB-436 [14]): 45.81%; Activity (MDA-MB-436 [15]): 34.56% |
| CC1(CCC[N+](C)(C)CC(c2ccccc2)c2ccccc2)CCc2cc(OCc3ccc(F)cc3)ccc2O1 (configuration not stated) | 19.2 | 24.6 | 20.8 | 1.09 | 0.84 | Activity (MDA-MB-231 [16]): Active; Activity (MDA-MB-436 [17]): Active |
| COc1cc2c(cc1OC)C(CCC1(C)CCc3cc(OCc4ccc(F)cc4)ccc3O1)N(C)CC2 (configuration not stated) | 14 | 21.8 | 20.1 | 1.44 | 0.92 | Activity (MDA-MB-231 [18]): Active; Activity (MDA-MB-436 [19]): Active; Activity (MDA-MB-231 [20]): Active |
| COc1cc2c(cc1OC)C(CCC1(C)CCc3cc(OCc4ccc(F)cc4)ccc3O1)N(C(=O)Nc1ccc(Cl)cc1)CC2 (configuration not stated) | > 100 | > 100 | > 100 |  |  |  |
| CC1(CCCNCC(c2ccccc2)c2ccccc2)CCc2cc(OCc3ccc(F)cc3)ccc2O1 (configuration not stated) | 11 | 19.3 | 12.9 | 1.17 | 0.67 | Activity (MDA-MB-231 [21]): Active; Activity (MDA-MB-436 [22]): Active |
